By IC50 is commonly meant the concentration that gives 50% inhibition. Low readings indicate greater potency, high ones weaker potency.

We go through eleven compounds from ChEMBL document CHEMBL1154841, “Cytotoxic triterpene dilactones from the stems of Kadsura ananosma” (J Nat Prod, 2010).

Holding throughout (format): functional, cell-based
Assay [1] relates to A549. Kind of assay: Cytotoxicity against human A549 cells after 48 hrs by MTT assay. Particulars: A549, 48 h. A digest of the protocol:
(§1)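 Cells grown in RPMI-1640 or DMEM with 10% fetal bovine serum, 37 °C, 5% CO2. Seeded at 1 × 10^5 cells/mL; adherent lines attached 12 h before dosing, suspension cells (HL-60) seeded at dosing. Compound given at various concentrations in triplicate for 48 h; 10-hydroxycamptothecin positive control. MTT 4 h at 37 °C, lysis in 20% SDS-50% DMF, formazan read at 595 nm.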
Background: Tetrazolium assays rely on reduction of a dye to a coloured formazan, in cell work by metabolically active cells.

Assay [2] relates to SK-BR-3. Kind of assay: Cytotoxicity against human SK-BR-3 cells after 48 hrs by MTT assay. Particulars: SK-BR-3, 48 h. A digest of the protocol: as §1
The subject of assay [3] is PANC-1. Kind of assay: Cytotoxicity against human PANC1 cells after 48 hrs by MTT assay. Conditions: PANC-1, 48 h. A digest of the protocol:
as §1

For assay [4], the system named is HL-60. Kind of assay: Cytotoxicity against human HL60 cells after 48 hrs by MTT assay. Conditions: HL-60, 48 h. The procedure, abridged:
as §1

Assay [5] concerns SMMC-7721. Kind of assay: Cytotoxicity against of human SMMC7721 cells after 48 hrs by MTT assay. Particulars: SMMC-7721, 48 h. A digest of the protocol:
as §1

Take `C=C1C([C@@H](C)[C@H]2CC=C(C)C(=O)O2)=CC[C@]2(C)[C@H]1C[C@]1(O)C=C3C=CC(=O)OC(C)(C)[C@@H]3[C@H](OC(C)=O)C[C@@H]21` [LOGIPEDLACTONE J]: the IC50 is > 10 µM in assay [1]; 2.8 µM in assay [2]; 5.3 µM in assay [3]; 2 µM in assay [4]; > 10 µM in assay [5].
In the case of `C=C1C([C@@H](C)[C@H]2CC=C(C)C(=O)O2)=CC[C@]2(C)[C@H]1C[C@]1(O)C=C3C=CC(=O)OC(C)(C)[C@@H]3CC[C@@H]21` [LONGIPEDLACTONE A], the IC50 is > 10 µM in assay [1]; > 10 µM in assay [2]; > 10 µM in assay [3]; 3.5 µM in assay [4]; > 10 µM in assay [5].
As for `C=C1C([C@@H](C)[C@H]2CC=C(C)C(=O)O2)=CC[C@]2(C)[C@H]1C[C@]1(O)[C@H]3O[C@]34C=CC(=O)OC(C)(C)[C@@H]4CC[C@@H]21` [LONGIPEDLACTONE D], the half-maximal inhibitory concentration (IC50) in assay [1], in assay [2], in assay [3], in assay [4] and in assay [5] was > 10 µM throughout.
As to `C=C1C([C@@H](C)[C@H]2CC=C(C)C(=O)O2)=CC[C@]2(C)[C@H]1C[C@]1(O)C=C3C=CC(=O)OC(C)(C)[C@@H]3[C@H](O)C[C@@H]21` [LONGIPEDLACTONE F], the IC50 is > 10 µM in assay [1]; 7.4 µM in assay [2]; 8.8 µM in assay [3]; 2.3 µM in assay [4]; > 10 µM in assay [5].
On to `C=C1C([C@@H](C)[C@H]2CC=C(C)C(=O)O2)=CC[C@]2(C)[C@H]1C[C@]1(O)[C@H]3O[C@]34C=CC(=O)OC(C)(C)[C@@H]4[C@H](O)C[C@@H]21` [LONGIPEDLACTONE G], for which the IC50 in assay [1], in assay [2], in assay [3], in assay [4] and in assay [5] was > 10 µM each time.
`C=C1[C@@H]2C[C@]3(O)[C@H]4O[C@]45C=CC(=O)OC(C)(C)[C@@H]5[C@H](O)C[C@H]3[C@]2(C)CC[C@@]1(O)[C@@H](C)[C@H]1CC=C(C)C(=O)O1` [LONGIPEDLACTONE I]: the IC50 in assay [1], in assay [2], in assay [3], in assay [4] and in assay [5] was > 10 µM each time.
Turning to `C=C1[C@H]([C@@H](C)[C@H]2CC=C(C)C(=O)O2)CC[C@@]2(C)[C@@H]3C[C@@H](OC(C)=O)[C@H]4C(C)(C)OC(=O)C[C@H]5OO[C@]3(C[C@@H]12)C[C@]54O` [LONGIPEDLACTONE K], the IC50 in assay [1], in assay [2], in assay [3], in assay [4] and in assay [5] was > 10 µM throughout.
In the case of `C=C1[C@H]([C@@H](C)[C@H]2CC=C(C)C(=O)O2)CC[C@]2(C)[C@H]1C[C@]1(O)C=C3C=CC(=O)OC(C)(C)[C@@H]3[C@H](OC(C)=O)C[C@@H]21` [LONGIPEDLACTONE L], the IC50 in assay [1] was > 10 µM; in assay [2], > 10 µM; in assay [3], > 10 µM; in assay [4], 7.3 µM; in assay [5], > 10 µM.
Regarding `C=C1[C@@H]2C[C@]3(O)C=C4C=CC(=O)OC(C)(C)[C@@H]4[C@H](OC(C)=O)C[C@H]3[C@]2(C)CC[C@@]1(O)[C@@H](C)[C@H]1CC=C(C)C(=O)O1` [LONGIPEDLACTONE M], the IC50 in assay [1] was > 10 µM; in assay [2], > 10 µM; in assay [3] it was > 10 µM; in assay [4], 4.1 µM; in assay [5], > 10 µM.
In the case of `C=C1C([C@@H](C)[C@H]2CC=C(C)C(=O)O2)=CC[C@]2(C)[C@H]1C[C@]1(O)[C@H]3O[C@]34C=CC(=O)OC(C)(C)[C@@H]4[C@H](OC(C)=O)C[C@@H]21` [LONGIPEDLACTONE N], the IC50 in assay [1], in assay [2], in assay [3], in assay [4] and in assay [5] was > 10 µM throughout.
Turning to `C=C1[C@@H]2C[C@]3(O)[C@H]4O[C@]45C=CC(=O)OC(C)(C)[C@@H]5[C@H](OC(C)=O)C[C@H]3[C@]2(C)CC[C@@]1(O)[C@@H](C)[C@H]1CC=C(C)C(=O)O1` [LONGIPEDLACTONE P], the IC50 in assay [1], in assay [2], in assay [3], in assay [4] and in assay [5] was > 10 µM each time.
